{"data": "Published values from different studies", "target": "Leukocyte tyrosine kinase receptor (LTK, Homo sapiens, UniProt P29376)", "note": "Compare with care: the assays were run in different laboratories."}
{"Structure (SMILES)": "c1cnn2ncc(-c3ccnc(N4CCC45COC5)n3)c2c1", "observed": "binding", "tested at": "1 µM", "remaining binding": "98%"}
{"Structure (SMILES)": "C[C@@H](c1ccc(-n2cnc3c(N)ncnc32)cc1)N1CCc2nn(C)c(Cc3ccccc3)c2C1=O", "observed": "binding", "technique": "competition with immobilised ligand", "tested at": "0.1 µM", "remaining binding": "87%"}
{"Structure (SMILES)": "O=C(NS(=O)(=O)c1ccc(NCC2CCOCC2)c([N+](=O)[O-])c1)c1ccc(N2CCN(Cc3ccc(C(F)(F)F)cc3-c3ccc(Cl)cc3)CC2)cc1Oc1cnc2[nH]ccc2c1", "observed": "cell-free assay", "technique": "competition with immobilised ligand", "tested at": "1 µM", "remaining binding": "100%"}
{"Structure (SMILES)": "CCN1CCN(Cc2ccc(C(=O)Nc3ccc(C)c(Oc4ccc5c(c4)CC(=O)N5)c3)cc2C(F)(F)F)CC1", "observed": "binding", "technique": "competition with immobilised ligand", "tested at": "1 µM", "remaining binding": "100%"}
{"Structure (SMILES)": "CN([C@@H]1CCc2c(CC(=O)O)c3cc(S(C)(=O)=O)ccc3n2C1)S(=O)(=O)c1ccc(F)cc1", "observed": "cell-free assay", "technique": "competition with immobilised ligand", "tested at": "1 µM", "remaining binding": "100%"}
{"Structure (SMILES)": "C[C@@H]1CCN(c2nccc(-c3cnn4ncccc34)n2)C1", "observed": "binding", "tested at": "1 µM", "remaining binding": "93%"}
{"Structure (SMILES)": "CS(=O)(=O)N1CCCC(NC(=O)[C@H](CCC2CCCCC2)NC(=O)c2ccc(CNc3ncnc4c3nnn4-c3ccccc3)cc2)C1 (stereo partly shown)", "observed": "cell-free assay", "technique": "competition with immobilised ligand", "tested at": "0.1 µM", "remaining binding": "100%"}
{"Structure (SMILES)": "O=C(c1ccc(Nc2nccc(-c3cc4ccccc4s3)n2)cc1)N1CCC(N2CCCC2)CC1", "observed": "binding", "technique": "competition with immobilised ligand", "tested at": "1 µM", "remaining binding": "100%"}
{"Structure (SMILES)": "COc1cnc(Nc2cccc(S(N)(=O)=O)c2)nc1N1CCN(c2ccccc2)CC1", "observed": "binding", "technique": "competition with immobilised ligand", "tested at": "1 µM", "remaining binding": "100%"}
{"Structure (SMILES)": "Nc1ncc2c(n1)-c1c([nH]c3ccc(C#CC4CC4)cc13)CCCC2", "observed": "binding", "technique": "competition with immobilised ligand", "tested at": "1 µM", "remaining binding": "100%"}
{"Structure (SMILES)": "COc1ncc2cc3ccccc3nc2c1C#N", "observed": "cell-free assay", "technique": "competition with immobilised ligand", "tested at": "5 µM", "remaining binding": "100%"}
{"Structure (SMILES)": "F[C@@H]1CCN(c2nccc(-c3cnn4ncccc34)n2)C1", "observed": "binding", "tested at": "1 µM", "remaining binding": "92%"}
{"Structure (SMILES)": "CSc1cccnc1N1CCN(Cc2nc3ccccc3[nH]2)CC1", "observed": "cell-free assay", "technique": "competition with immobilised ligand", "tested at": "1 µM", "remaining binding": "89%"}
{"Structure (SMILES)": "O=C(c1ccc(Nc2ncc(Cl)c(-c3cc4ccccc4s3)n2)cc1)N1CCC(N2CCCC2)CC1", "observed": "binding", "technique": "competition with immobilised ligand", "tested at": "1 µM", "remaining binding": "100%"}
{"Structure (SMILES)": "Cc1nc(Cc2cccc(C(F)(F)F)c2)sc1-c1ccc(C(N)=O)nc1", "observed": "cell-free assay", "technique": "competition with immobilised ligand", "tested at": "1 µM", "remaining binding": "100%"}
{"Structure (SMILES)": "N[C@H]1CCN(c2nccc(-c3cnn4ncccc34)n2)C1", "observed": "binding", "tested at": "1 µM", "remaining binding": "100%"}
{"Structure (SMILES)": "Cc1cc(-n2nc(Cc3cc(F)cc(C(F)(F)F)c3)nc2C)ccc1C(N)=O", "observed": "cell-free assay", "technique": "competition with immobilised ligand", "tested at": "1 µM", "remaining binding": "100%"}
{"Structure (SMILES)": "Cc1cnc(Nc2ccc(C(=O)N3CCC(N4CCCC4)CC3)cc2)nc1-c1cc2ccccc2s1", "observed": "binding", "technique": "competition with immobilised ligand", "tested at": "1 µM", "remaining binding": "85%"}
{"Structure (SMILES)": "CN(c1nccc(-c2cnn3ncccc23)n1)C1CC1", "observed": "binding", "tested at": "1 µM", "remaining binding": "100%"}
{"Structure (SMILES)": "O=C(NCC1CCOCC1)c1n[nH]cc1NC(=O)c1c(F)cccc1F", "observed": "binding", "technique": "competition with immobilised ligand", "tested at": "1 µM", "remaining binding": "100%"}
{"Structure (SMILES)": "COc1ccc2c(c1)O[C@H](c1ccc(OC)c(OC)c1)C[C@@H]2NC(=O)C1(c2ccc3c(c2)OC(F)(F)O3)CC1", "observed": "cell-free assay", "technique": "competition with immobilised ligand", "tested at": "1 µM", "remaining binding": "100%"}
{"Structure (SMILES)": "COc1ccnn2ncc(-c3ccnc(N(C)C)n3)c12", "observed": "binding", "tested at": "1 µM", "remaining binding": "98%"}
